From ChEMBL document CHEMBL3603811, “Design, chemical synthesis and biological evaluation of 3-spiromorpholinone/3-spirocarbamate androsterone derivatives as inhibitors of 17β-hydroxysteroid dehydrogenase type 3” (Bioorg Med Chem, 2015)

How the values were obtained:
[1] = target: T1, 17-beta-hydroxysteroid dehydrogenase type 3 (Rattus norvegicus) (UniProt O54939); test: Inhibition of 17beta-HSD3 in rat testes microsomes using [14C]-4-androstene-3,17-dione as substrate measured based on 4% of initial enzyme transformation at 10 uM after 2 hrs; settings: Testis
T1 sequence (whole entry): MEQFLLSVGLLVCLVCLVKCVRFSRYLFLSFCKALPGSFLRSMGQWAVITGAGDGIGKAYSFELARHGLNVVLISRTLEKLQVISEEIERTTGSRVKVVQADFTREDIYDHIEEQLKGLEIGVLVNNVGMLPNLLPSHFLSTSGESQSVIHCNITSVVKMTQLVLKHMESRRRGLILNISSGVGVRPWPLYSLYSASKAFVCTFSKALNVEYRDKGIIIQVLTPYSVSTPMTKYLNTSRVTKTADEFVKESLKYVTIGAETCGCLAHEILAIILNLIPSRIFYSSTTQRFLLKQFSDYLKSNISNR
Method in brief: (§1)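 Rat testis microsomes: homogenate in phosphate/sucrose/EDTA buffer pH 7.5 with protease inhibitors, spun 12,500g, then pellet from 100,000g, at 4 °C. Reaction 2 h at 37 °C in 50 mM sodium phosphate pH 7.4, 20% glycerol, 1 mM EDTA, with NADPH and [14C]-Δ4-dione (50 nM). Inhibitor in DMSO. [14C]-T and substrate identified against reference steroids and quantified. Percent transformation and percent inhibition calculated.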

[2] = target: T1, 17-beta-hydroxysteroid dehydrogenase type 3 (Rattus norvegicus); test: Inhibition of 17beta-HSD3 in rat testes microsomes using [14C]-4-androstene-3,17-dione as substrate measured based on 18% of initial enzyme transformation at 0.1 uM after 2 hrs; settings: Testis; method in brief: as §1
LAPC4 [3] = test: Androgenic activity in human LAPC4 cells expressing androgen receptor assessed as induction of cell proliferation at 0.1 uM after 3 days by MTS assay relative to control; assay type: functional
Method in brief: (§2)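 LAPC-4 (AR+) cells in RPMI-1640 with 5% dextran-coated charcoal-treated FBS to remove hormones. Triplicate cultures of 10,000 cells preincubated 24 h at 37 °C, 5% CO2. Compounds from 10^-2 M DMSO stock, diluted in medium, added for 3 days (final DMSO 0.05%; vehicle controls). Growth read by MTS. Androgenicity = % proliferation minus basal set at 100%.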

[4] = target: T1, 17-beta-hydroxysteroid dehydrogenase type 3 (Rattus norvegicus); test: Inhibition of 17beta-HSD3 in rat testes microsomes using [14C]-4-androstene-3,17-dione as substrate measured based on 4% of initial enzyme transformation at 1 uM after 2 hrs; settings: Testis; method in brief: as §1
LAPC4 [5] = test: Androgenic activity in human LAPC4 cells expressing androgen receptor assessed as induction of cell proliferation at 1 uM after 3 days by MTS assay relative to control; assay type: functional; method in brief: as §2
[6] = target: T1, 17-beta-hydroxysteroid dehydrogenase type 3 (Rattus norvegicus); test: Inhibition of 17beta-HSD3 in rat testes microsomes using [14C]-4-androstene-3,17-dione as substrate measured based on 18% of initial enzyme transformation at 0.01 uM after 2 hrs; settings: Testis; method in brief: as §1
[7] = target: T1, 17-beta-hydroxysteroid dehydrogenase type 3 (Rattus norvegicus); test: Inhibition of 17beta-HSD3 in rat testes microsomes using [14C]-4-androstene-3,17-dione as substrate measured based on 18% of initial enzyme transformation at 1 uM after 2 hrs; settings: Testis; method in brief: as §1

SMILES	inhibition [1] [%]	inhibition [2] [%]	Activity (LAPC4 [3]) [%]	inhibition [4] [%]	Activity (LAPC4 [5]) [%]	inhibition [6] [%]	inhibition [7] [%]
COC(=O)[C@@H](Cc1ccccc1)N1C[C@]2(CC[C@@]3(C)[C@@H](CC[C@@H]4[C@@H]3CC[C@]3(C)C(=O)CC[C@@H]43)C2)OC1=O	80.8	56.1	0	74.3	29.2	–	–
O=C1OC2(CCCCC2)CN(Cc2cn(Cc3ccccc3)nn2)[C@H]1Cc1ccccc1	–	9.4	2.5	–	12.4	0	13.3
C[C@]12CC[C@@]3(C[C@@H]1CC[C@@H]1[C@@H]2CC[C@]2(C)C(=O)CC[C@@H]12)CN(Cc1cn(Cc2ccccc2)nn1)CC(=O)O3	–	42.2	10	–	17.7	5.1	85.3
C[C@]12CC[C@@]3(C[C@@H]1CC[C@@H]1[C@@H]2CC[C@]2(C)C(=O)CC[C@@H]12)CN(Cc1ccccc1)[C@@H](Cc1ccccc1)C(=O)O3	83.6	–	6.1	81	53.7	–	–
CC(C)C[C@@H]1NC[C@]2(CC[C@@]3(C)[C@@H](CC[C@@H]4[C@@H]3CC[C@]3(C)C(=O)CC[C@@H]43)C2)OC1=O	83.8	39.4	14.5	69.3	11.1	–	84.9
C[C@]12CC[C@]3(CN[C@H](Cc4ccccc4)C(=O)O3)C[C@@H]1CC[C@@H]1[C@@H]2CC[C@]2(C)C(=O)CC[C@@H]12	70.6	–	0	–	15.3	–	–
C[C@]12CC[C@@]3(C[C@@H]1CC[C@@H]1[C@@H]2CC[C@]2(C)C(=O)CC[C@@H]12)CN(Cc1ccc(C(F)(F)F)cc1C(F)(F)F)CC(=O)O3	–	64.1	0	–	27	18.3	89.6
C#CCN1CC(=O)O[C@@]2(CC[C@@]3(C)[C@@H](CC[C@@H]4[C@@H]3CC[C@]3(C)C(=O)CC[C@@H]43)C2)C1	–	34.1	20.1	–	25.5	0.1	80.7
C[C@]12CC[C@@]3(C[C@@H]1CC[C@@H]1[C@@H]2CC[C@]2(C)C(=O)CC[C@@H]12)CN(Cc1ccc2ccccc2c1)CC(=O)O3	–	88.3	22.3	–	16.5	0	93.2
CC(C)C[C@H]1NC[C@]2(CC[C@@]3(C)[C@@H](CC[C@@H]4[C@@H]3CC[C@]3(C)C(=O)CC[C@@H]43)C2)OC1=O	77.7	17.9	7.9	50.2	23.6	–	–
C[C@]12CC[C@@]3(C[C@@H]1CC[C@@H]1[C@@H]2CC[C@]2(C)C(=O)CC[C@@H]12)CN(Cc1ccc(-c2cccc(C(F)(F)F)c2)cc1)CC(=O)O3	–	84.8	13.5	–	14.3	26.1	84.9
C[C@]12CC[C@@]3(C[C@@H]1CC[C@@H]1[C@@H]2CC[C@]2(C)C(=O)CC[C@@H]12)CN(Cc1cc(C(F)(F)F)cc(C(F)(F)F)c1)CC(=O)O3	–	61.6	12	–	5.9	15.1	94.4
C[C@]12CC[C@@]3(C[C@@H]1CC[C@@H]1[C@@H]2CC[C@]2(C)C(=O)CC[C@@H]12)CN(Cc1cccc(C(F)(F)F)c1)CC(=O)O3	–	54.1	0	–	27	17.7	94.2
COC(=O)[C@H](CC(C)C)N1C[C@]2(CC[C@@]3(C)[C@@H](CC[C@@H]4[C@@H]3CC[C@]3(C)C(=O)CC[C@@H]43)C2)OC1=O	88.4	57.6	0	82.3	8.4	–	93.6
COC(=O)CN1C[C@]2(CC[C@@]3(C)[C@@H](CC[C@@H]4[C@@H]3CC[C@]3(C)C(=O)CC[C@@H]43)C2)OC1=O	80.8	9	11	54.6	33.8	–	–
C[C@]12CC[C@]3(CN[C@@H](Cc4ccccc4)C(=O)O3)C[C@@H]1CC[C@@H]1[C@@H]2CC[C@]2(C)C(=O)CC[C@@H]12	88.2	–	3.9	75	36.5	–	–
C[C@]12CC[C@@]3(C[C@@H]1CC[C@@H]1[C@@H]2CC[C@]2(C)C(=O)CC[C@@H]12)CN(Cc1ccccc1C(F)(F)F)CC(=O)O3	–	77.9	0.5	–	36.9	24.4	83
COC(=O)[C@H](Cc1ccccc1)N1C[C@]2(CC[C@@]3(C)[C@@H](CC[C@@H]4[C@@H]3CC[C@]3(C)C(=O)CC[C@@H]43)C2)OC1=O	87.7	48.3	0	72.1	0	–	–
C[C@]12CC[C@]3(CNCC(=O)O3)C[C@@H]1CC[C@@H]1[C@@H]2CC[C@]2(C)C(=O)CC[C@@H]12	82	0	9.7	44.7	32	–	–
C[C@]12CCC(=O)C[C@@H]1CC[C@@H]1[C@@H]2CC[C@]2(C)[C@@H](O)CC[C@@H]12 [STANOLONE]	–	–	28.8	–	51.5	–	–
C#CCN1CC2(CCCCC2)OC(=O)[C@@H]1Cc1ccccc1	–	0	11.1	–	0	0	0
C=CCN1CC(=O)O[C@@]2(CC[C@@]3(C)[C@@H](CC[C@@H]4[C@@H]3CC[C@]3(C)C(=O)CC[C@@H]43)C2)C1	–	48.6	31	–	11.3	8.4	89
C[C@]12CC[C@@]3(C[C@@H]1CC[C@@H]1[C@@H]2CC[C@]2(C)C(=O)CC[C@@H]12)CN(Cc1cccc2ccccc12)CC(=O)O3	–	79.1	3.8	–	9.3	12.8	94.5
C[C@]12CC[C@@]3(C[C@@H]1CC[C@@H]1[C@@H]2CC[C@]2(C)C(=O)CC[C@@H]12)CN(Cc1ccc(I)cc1)CC(=O)O3	–	79	0.9	–	15.9	12.2	95.3
CC(C)C[C@H]1C(=O)O[C@@]2(CC[C@@]3(C)[C@@H](CC[C@@H]4[C@@H]3CC[C@]3(C)C(=O)CC[C@@H]43)C2)CN1Cc1ccccc1	87.1	62.9	8.4	77.3	44.2	–	93.1
COC(=O)[C@@H](CC(C)C)N1C[C@]2(CC[C@@]3(C)[C@@H](CC[C@@H]4[C@@H]3CC[C@]3(C)C(=O)CC[C@@H]43)C2)OC1=O	67.8	55.4	1.5	76.9	21.9	–	73.6
CC(C)C[C@@H]1C(=O)O[C@@]2(CC[C@@]3(C)[C@@H](CC[C@@H]4[C@@H]3CC[C@]3(C)C(=O)CC[C@@H]43)C2)CN1Cc1ccccc1	82.3	45.9	6.2	56.5	47.7	–	–
C[C@]12CC[C@@]3(C[C@@H]1CC[C@@H]1[C@@H]2CC[C@]2(C)C(=O)CC[C@@H]12)CN(Cc1ccccc1)[C@H](Cc1ccccc1)C(=O)O3	–	–	9.9	61.7	50.1	–	–
